The nature of the data set: Toxicity liver stage against HepG2, at 10uM. The data set is classed as cell-based. The following applies: human, HepG2-A16-CD81EGFP cells; read-out: INHIBITION
Also noted: test concentration 10 uM, cell line HepG2-A16-CD81EGFP. The gist of the method: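 Uninfected HepG2-A16-CD81EGFP cells, 3 × 10^3 per well, 1536-well, plated on prespotted compound at 10 μM final, parasite-free screening media added to match infected plates; puromycin 10 μM positive, DMSO 0.5% negative; run in parallel with 48 h PbLuc assay at 37 °C, 5% CO2; viability by CellTiter-Glo luminescence, normalized to controls.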
As to `CCC1CN(CC(=O)NCCN(CC)CC)c2ccccc2S1` (stereo unspecified), the cytotoxicity at 10 µM is -1.23%. Turning to `Cc1ccc(C(=O)N2CCC3(CC2)CC(c2ccccc2)C(=O)N3)o1` (stereo unspecified), the cytotoxicity at 10 µM is 11.1%. Consider `Cc1cnc(C(=O)N2CC[C@H]3C[C@@H](c4nc(C)cs4)O[C@@H]3C2)cn1`, for which the cytotoxicity at 10 µM was 9.32%. For the molecule `O=C(NCc1cccnc1)C1=NOC2(CCN(S(=O)(=O)C3CC3)C2)C1` (stereo unspecified), the cytotoxicity at 10 µM is -7.36%.

With `Cc1ccc(Cn2cc(Br)c(NS(C)(=O)=O)n2)cc1`, the cytotoxicity at 10 µM turned out to be 0.22%. For the molecule `O=C(c1cc2cccc(F)c2[nH]1)N1C[C@@H](O)[C@H](N2CCCC2)C1`, the cytotoxicity at 10 µM was found to be 0.152%. Then `FC(F)(F)c1cc(C2CCCN(c3cnccn3)C2)n2ccnc2n1` (stereo unspecified), with 6.39%; and `Cc1ncc(CN2CCOC(c3ccc(-c4cc[nH]n4)cn3)C2)s1` (stereo unspecified), with -16.5%; and `CN1CCC(c2cncc(-c3cccc(Cl)c3)n2)CC1`, with -20.8%. With `O=C(c1ccccn1)N1CCC(c2nc(O)cc(-c3ccncc3)n2)C1` (stereo unspecified), the cytotoxicity at 10 µM was -4.7%. Then `Cc1ccccc1-c1cncc(C2CCN(Cc3ccccn3)CC2)n1`, with -22.2%; and `CC1CCN(S(=O)(=O)N2CCC(Oc3cnccn3)CC2)CC1`, with -2.76%.

For `CN(C)Cc1ccnc(C2CCCN2Cc2cc3ccccc3s2)n1` (stereo unspecified), the cytotoxicity at 10 µM turned out to be 20.2%. With `CN(Cc1cccc(OC(F)(F)F)c1)C(=O)Cc1ccon1`, the cytotoxicity at 10 µM was -9.61%.

As for `CCc1nnc2n1CCN(C(C(=O)N(CC)CC)c1ccccc1)C2` (stereo unspecified), the cytotoxicity at 10 µM is -0.77%. Take `COCC(O)CN1CCC(NC(=O)c2ccccc2Cl)CC1` (stereo unspecified): the cytotoxicity at 10 µM was -4.87%. Then `CCc1noc(CNc2cc3c(cc2Cl)OCCCO3)n1`, with -1.98%; and `CCCn1nc(C(=O)NCCc2nnc3n2CCC3)ccc1=O`, with 3.38%. Turning to `COC(=O)c1ccc(N(C(=O)c2cc(Cl)ccn2)C(C)C)c(C)c1`, the cytotoxicity at 10 µM was 7.51%.

As to `COc1cc(C#N)ccc1OCC(=O)NS(=O)(=O)c1cccnc1`, the cytotoxicity at 10 µM worked out at 5.41%.

Take `Cc1ccc(NC(C(N)=O)c2ccc(F)cc2)cc1` (stereo unspecified): the cytotoxicity at 10 µM came to 9.19%. Then `C[S+]([O-])c1nncn1CC(=O)c1ccc(Br)cc1` (stereo unspecified), with 0%. Turning to `Cc1cccc(C)c1OCC(O)CNCc1c(C)nn(C)c1N(C)C` (stereo unspecified), the cytotoxicity at 10 µM is -1.47%. Consider `Cc1ccc(CNCc2cccc(NC(=O)CCN3CCOCC3)c2)s1`, for which the cytotoxicity at 10 µM was -1.91%. With `Cc1nc(C2CN(Cc3ccccc3C)CCO2)no1` (stereo unspecified), the cytotoxicity at 10 µM was -1.51%. Turning to `COC[C@@]12CCC[C@@H]1CN(C(=O)COc1ccccc1OC)C2`, the cytotoxicity at 10 µM is -106%.

Consider `O=S(=O)(c1ccccc1)N1CCC[C@]2(C[C@H](OCC3CC3)CO2)C1`, for which the cytotoxicity at 10 µM is -75.9%. In the case of `CC(C)c1nc(CN(C)C(=O)CCc2ccc3c(c2)OCO3)cs1` it was -15.8%; in that of `COCCC(=O)N1C[C@H](C(C)C)[C@@H](N(C)C)C1`, 5.75%.

Regarding `CCC[C@@H]1CN(Cc2ccccc2OC(F)(F)F)C[C@H]1NC(C)=O`, the cytotoxicity at 10 µM came to 5.5%. In the case of `CNC(=O)c1cc(NC(=O)NCC2CCS(=O)(=O)C2)ccc1OC` (stereo unspecified) it was 9.57%; in that of `O=C(c1ccc(S(=O)(=O)NCc2ccncc2)cc1)N1CCNCC1`, 2.3%.

`CC(=O)NCCNCc1cn(CCN2CCSCC2)nc1C`: the cytotoxicity at 10 µM came to 0.95%. As for `COCCN(C)C(C(=O)O)c1ccc(C)c(C)c1` (stereo unspecified), the cytotoxicity at 10 µM was -9.47%. In the case of `CC(=O)NCCC1CCCCN1C(=O)c1cccc(CCC(C)(C)O)c1` (stereo unspecified), the cytotoxicity at 10 µM was determined as 4.13%. Consider `Cc1nc(C(=O)N2CCC3(CC2)CC(=O)N(CC2CCCO2)C3)cs1` (stereo unspecified), for which the cytotoxicity at 10 µM amounted to 2.34%. Turning to `Cc1cc(C(F)(F)F)nc(CNc2nc(C)nc3c2cnn3C)n1`, the cytotoxicity at 10 µM was -2.24%. As to `O=C(c1nc(=O)[nH]c2ccccc12)N1CCCC2(CCNC2)C1` (stereo unspecified), the cytotoxicity at 10 µM is -3.64%. With `Cc1noc(CN(C)C(=O)CCn2cnc3ccccc32)n1`, the cytotoxicity at 10 µM worked out at 10.1%. Then `Cc1ccsc1CN(Cc1ccccn1)CC(O)CO` (stereo unspecified), with 0.773%; and `CNCCNc1nccc(-c2cn(C)nc2C)n1`, with 2.35%; and `CCOc1ccccc1CC(=O)N1CCCC(c2ncc[nH]2)C1` (stereo unspecified), with -2.65%. With `CC(CC(F)(F)F)NCc1ccccc1-n1ccnc1` (stereo unspecified), the cytotoxicity at 10 µM is 3.15%. As to `O=C1OCCN1CCNc1ncc2c(n1)CCN2c1ccccc1`, the cytotoxicity at 10 µM is -4.95%. Turning to `CCn1ncnc1C1CC(=O)NCc2nc(N3CCOCC3)sc21` (stereo unspecified), the cytotoxicity at 10 µM was 3.94%. Consider `N#Cc1cccc(NC(=O)N2CCC3(CCC(=O)N(C4CC4)C3)CC2)c1`, for which the cytotoxicity at 10 µM amounted to 3.9%. Turning to `C=C(C)COc1ccccc1CN1CCC(NC(C)=O)CC1`, the cytotoxicity at 10 µM was found to be 11.9%. As to `CC(=O)N[C@@H]1CN(Cc2ccccc2-n2cccn2)C[C@H]1C(C)C`, the cytotoxicity at 10 µM was determined as 8.67%. With `CCN(Cc1cc(Cl)ccc1OC)Cc1ncnn1CC`, the cytotoxicity at 10 µM worked out at 3.9%. In the case of `Cc1ncc(C(=O)NCCOc2ccccc2F)c(C)n1` it was 24.8%. Then `CN(CCSc1ccccc1)C(=O)C(c1cccnc1)N1CCOCC1` (stereo unspecified), with 4.94%. For `O=C(c1cccnc1SC/C=C/c1ccccc1)N1CCOCC(O)C1` (stereo unspecified), the cytotoxicity at 10 µM was -2.42%. Then `Cc1cc(-c2ccc(C(=O)O)cc2)nc(C2CCCN(C(C)C)C2)n1` (stereo unspecified), with 5.61%; and `O=C(NCCN1CCCCC1)c1ccn(-c2ccccc2)n1`, with 7.53%; and `Cc1cnn(C2CCCN(C(=O)c3ccc(N4CCCC4)nc3)C2)c1` (stereo unspecified), with -4.77%. Take `CCc1ncncc1C(=O)N1CCCN(Cc2ccc(C#N)cc2)CC1`: the cytotoxicity at 10 µM was -2.91%.

For the molecule `CCC(C)(C)NC(=O)CN1C=Nc2ccccc2S1(=O)=O`, the cytotoxicity at 10 µM was -4.47%. As for `CC(C)c1nccn1C1CCCN(C(=O)CN(C)C2CC2)C1` (stereo unspecified), the cytotoxicity at 10 µM was -4.3%. For `CCc1nc2n(n1)CC(NCc1nc(Cc3ccccc3)no1)CC2` (stereo unspecified), the cytotoxicity at 10 µM came to 1.06%. In the case of `O=C(c1ccc2c(c1)CCCC2)N1CCCC(n2cncn2)C1` (stereo unspecified) it was -8.51%; in that of `O=C(c1ccccc1)N1CCN(CC(O)c2ccc(F)cc2)CC1` (stereo unspecified), -8.24%.

On to `Cc1cccc2nc(CN3CCCC3Cn3cccn3)cn12` (stereo unspecified), for which the cytotoxicity at 10 µM turned out to be 0.893%. As to `CCc1ncc2c(n1)CN(CC(=O)Nc1cccnc1)CC2`, the cytotoxicity at 10 µM was -1.1%. As for `O=C(CN1CCCC(Cn2cncn2)C1)NCc1ccccc1F` (stereo unspecified), the cytotoxicity at 10 µM was -4.65%.

For `Cc1cccc(-c2noc(CN3CCCC3Cn3cncn3)n2)c1` (stereo unspecified), the cytotoxicity at 10 µM was found to be 0.983%. Turning to `Cc1cnn(CC2CN(CC(=O)NCc3ccc(C)s3)CCO2)c1` (stereo unspecified), the cytotoxicity at 10 µM turned out to be 0.742%. On to `Cc1nccn1C1CCCN(C(=O)c2cccc(S(C)(=O)=O)c2)C1` (stereo unspecified), for which the cytotoxicity at 10 µM was -11.6%. In the case of `CC(C)CCN(C(=O)c1ccc(-n2ncc(C#N)c2N)cc1)C1CC1` it was -23.6%; in that of `c1cnnc(N2CCCC2CNCc2cccs2)c1` (stereo unspecified), -9.61%.

Turning to `CCn1ccnc1CN1CCCN(C(=O)Cc2csc(C)n2)CC1`, the cytotoxicity at 10 µM is -2.12%.

On to `COc1ccccc1C(=O)N(C)C1CCN(c2ccccn2)CC1`, for which the cytotoxicity at 10 µM was -15.4%. `CC(C)c1nnc(CNC2CCCN(Cc3noc(C4CC4)n3)C2)o1` (stereo unspecified): the cytotoxicity at 10 µM was -5.62%. As for `CCN1CCN(C(=O)CCc2c(C)noc2Cl)CC1`, the cytotoxicity at 10 µM is -4.37%. On to `O=C(CC1CCCO1)NCc1ccccc1Cn1cncn1` (stereo unspecified), for which the cytotoxicity at 10 µM was -2.55%.

For `CCN(CC)Cc1ccc(C(=O)N2CCCCC2Cn2cccn2)o1` (stereo unspecified), the cytotoxicity at 10 µM was -7.89%. Then `Cc1nc(C)n(C2CCCN(C(=O)c3ccc4c(c3)COC4)C2)n1` (stereo unspecified), with -9.12%; and `CC(=O)N(Cc1noc(C2CC2)n1)C1CCN(Cc2nccn2C)C1` (stereo unspecified), with -5.65%; and `CCn1cc(NC(=O)C2CCN(Cc3ccccc3C#N)CC2)cn1`, with 1.13%. As for `O=C(NCCNc1cnccn1)N1CCCC1`, the cytotoxicity at 10 µM came to 3.92%. Consider `OC1CCCN(Cc2ccnc(-c3cccnc3)n2)C1` (stereo unspecified), for which the cytotoxicity at 10 µM came to 14%. In the case of `CN1CC(=O)N(c2ccsc2)CC12CCN(C(=O)c1cccn1C)C2` (stereo unspecified), the cytotoxicity at 10 µM is -75.7%.

`CN1CCOCC2(CCCN(C(=O)Cc3ccncc3)C2)C1` (stereo unspecified): the cytotoxicity at 10 µM is -84.6%. In the case of `Cc1nc(CN2CCc3cc(C(=O)O)c(N(C)C)nc3CC2)cs1` it was 3.42%; in that of `CNC(=O)CN1CC[C@H]2CN(C(=O)c3ccccc3F)C[C@H]2C1`, -1.34%. In the case of `O=C([C@H]1CC[C@@H]2[C@@H](CCN2Cc2nccs2)O1)N1CCCCO1`, the cytotoxicity at 10 µM was 6.85%. On to `Cc1ccccc1CN1CC[C@H]2C[C@H](C(=O)N(C)C)O[C@H]2C1`, for which the cytotoxicity at 10 µM worked out at 4.36%. For `O=C(C[C@@H]1COC[C@H]2CN(Cc3cccnc3)C[C@@H]12)N1CCOCC1`, the cytotoxicity at 10 µM is -3.35%. For `O=C1[C@H]2CN(c3ncccn3)C[C@H]2CN1CCN1CCCC1`, the cytotoxicity at 10 µM worked out at 2.2%.

As for `Cc1ccc2c(c1)C1(CC2)CCN(CC(=O)O)CC1`, the cytotoxicity at 10 µM was found to be 0.806%.

In the case of `CN1CCc2onc(CNc3ncccn3)c2C1`, the cytotoxicity at 10 µM is 1.58%. In the case of `COC1COC2(CCN(Cc3ccc(Cl)cc3)CC2)C1` (stereo unspecified), the cytotoxicity at 10 µM is 2.2%. Then `COCCN1CCC(c2nc3ccc(NC(C)C)cn3n2)CC1`, with -5.26%. As for `CN(C)C(=O)CN1CCC2(COCc3cnc(N4CCOCC4)nc32)C1` (stereo unspecified), the cytotoxicity at 10 µM was -70.5%.

As for `Cc1nc(CN2C[C@@H]3CN(C(=O)[C@H]4CCCO4)C[C@@H]3C2=O)cs1`, the cytotoxicity at 10 µM was -81.5%. As to `CS(=O)(=O)NC1CC2(CCN(CC3CC3)CC2)Oc2ccccc21` (stereo unspecified), the cytotoxicity at 10 µM was -5.34%. In the case of `Cc1nnc(SCC(=O)N2C[C@@H]3CC[C@H]2CN(c2ncccn2)C3)[nH]1`, the cytotoxicity at 10 µM came out at 2.24%.

Source of the values: ChEMBL document CHEMBL4513216, “Probing the Open Global Health Chemical Diversity Library for Multistage-Active Starting Points for Next-Generation Antimalarials” (ACS Infect Dis, 2020).
